Consider three molecules from ChEMBL document CHEMBL5696442, “Discovery of type II inhibitors of TGFβ-activated kinase 1 (TAK1) and mitogen-activated protein kinase kinase kinase kinase 2 (MAP4K2)” (J Med Chem, 2015).

Activity calls are given as the source filed them. The rule behind the calls is not given here.

In experiment [1] the target is Serine/threonine-protein kinase WNK2 (Homo sapiens) (UniProt Q9Y3S1). As to the kind of experiment: Inhibition of Wnk2 Lys2 labeling site in human Huh-7 cell lysate at 1 uM by KiNativ Profiling analysis relative to control. Format: subcellular.
In experiment [2] the target is T1, Eukaryotic translation initiation factor 2-alpha kinase 3 (Homo sapiens) (UniProt Q9NZJ5).
T1 sequence (whole entry): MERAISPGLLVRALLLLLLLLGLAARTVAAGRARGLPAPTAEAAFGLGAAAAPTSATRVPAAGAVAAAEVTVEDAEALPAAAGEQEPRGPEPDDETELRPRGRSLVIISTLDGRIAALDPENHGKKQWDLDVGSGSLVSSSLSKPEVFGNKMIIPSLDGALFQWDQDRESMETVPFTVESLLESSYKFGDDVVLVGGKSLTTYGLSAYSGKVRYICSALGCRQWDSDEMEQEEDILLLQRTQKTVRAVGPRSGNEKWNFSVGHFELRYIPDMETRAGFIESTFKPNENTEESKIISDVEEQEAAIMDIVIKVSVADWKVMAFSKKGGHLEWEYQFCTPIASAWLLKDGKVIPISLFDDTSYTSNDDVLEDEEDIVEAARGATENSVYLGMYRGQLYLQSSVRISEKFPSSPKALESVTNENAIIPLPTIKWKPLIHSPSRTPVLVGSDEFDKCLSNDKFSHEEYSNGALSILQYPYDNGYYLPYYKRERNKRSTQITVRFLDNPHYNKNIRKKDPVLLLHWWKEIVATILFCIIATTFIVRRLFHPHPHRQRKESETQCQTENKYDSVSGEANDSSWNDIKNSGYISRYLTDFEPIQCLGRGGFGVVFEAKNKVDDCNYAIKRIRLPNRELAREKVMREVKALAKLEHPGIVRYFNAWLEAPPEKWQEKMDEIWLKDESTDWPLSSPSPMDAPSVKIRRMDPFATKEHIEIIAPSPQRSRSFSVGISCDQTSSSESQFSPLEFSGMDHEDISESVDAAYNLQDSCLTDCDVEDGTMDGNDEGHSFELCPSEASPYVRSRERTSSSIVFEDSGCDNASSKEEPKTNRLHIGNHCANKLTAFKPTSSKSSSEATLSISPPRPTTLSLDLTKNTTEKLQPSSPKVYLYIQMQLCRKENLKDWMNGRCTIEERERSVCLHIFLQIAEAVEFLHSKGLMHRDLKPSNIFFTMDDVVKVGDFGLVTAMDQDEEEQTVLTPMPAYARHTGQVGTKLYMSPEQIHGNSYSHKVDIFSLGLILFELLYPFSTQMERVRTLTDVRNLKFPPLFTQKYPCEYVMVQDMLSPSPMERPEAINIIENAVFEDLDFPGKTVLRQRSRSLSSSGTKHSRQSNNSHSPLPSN
As to the kind of experiment: Inhibition of PEK Lys2 labeling site in human Huh-7 cells at 1 uM by KiNativ Profiling analysis relative to control. It is filed as cell-based.

For experiment [3], the target named is Serine/threonine-protein kinase Nek7 (Homo sapiens) (UniProt Q8TDX7). The experiment can be described thus: Inhibition of NEK7 Lys2 labeling site harbouring DIKPANVFITATGVVK in human Huh-7 cell lysate at 1 uM by KiNativ Profiling analysis relative to control. Format: subcellular.
Chain of Serine/threonine-protein kinase Nek7 (Homo sapiens) (Q8TDX7 whole entry, looked up): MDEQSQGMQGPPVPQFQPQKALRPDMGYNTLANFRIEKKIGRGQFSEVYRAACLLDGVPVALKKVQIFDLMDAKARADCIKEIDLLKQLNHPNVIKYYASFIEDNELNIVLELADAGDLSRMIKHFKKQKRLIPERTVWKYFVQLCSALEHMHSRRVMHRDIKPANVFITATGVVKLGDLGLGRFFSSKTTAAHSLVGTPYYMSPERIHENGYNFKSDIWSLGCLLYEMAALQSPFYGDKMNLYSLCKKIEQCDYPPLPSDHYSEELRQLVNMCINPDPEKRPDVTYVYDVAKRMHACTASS
The target in experiment [4] is Phosphatidylinositol 3-kinase catalytic subunit type 3 (Homo sapiens) (UniProt Q8NEB9). As to the kind of experiment: Inhibition of PIK3C3 ATP labeling site in human Huh-7 cells at 1 uM by KiNativ Profiling analysis relative to control. It is filed as cell-based.
Experiment [5] has as its target 5'-AMP-activated protein kinase catalytic subunit alpha-1 (Homo sapiens) (UniProt Q13131). The experiment can be described thus: Inhibition of AMPKa1 Lys2 labeling site in human A-375 cells at 0.5 uM by KiNativ Profiling analysis relative to control. Format: cell-based. The gist of the method: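 Intact A375 melanoma cells were treated with compound at 5 or 0.5 μM, then lysed. Lysate kinases were labeled with a lysine-reactive ATP or ADP-biotin probe (KiNativ). Inhibition is read as protection of each kinase labeling site from probe labeling.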

In experiment [6] the target is Calcium/calmodulin-dependent protein kinase type IV (Homo sapiens) (UniProt Q16566). As to the kind of experiment: Inhibition of CAMK4 (unknown origin) at 1 uM by Ambit Kinomescan binding assay relative to control; values are per cent of control.
Chain of Calcium/calmodulin-dependent protein kinase type IV (Homo sapiens) (Q16566 whole entry): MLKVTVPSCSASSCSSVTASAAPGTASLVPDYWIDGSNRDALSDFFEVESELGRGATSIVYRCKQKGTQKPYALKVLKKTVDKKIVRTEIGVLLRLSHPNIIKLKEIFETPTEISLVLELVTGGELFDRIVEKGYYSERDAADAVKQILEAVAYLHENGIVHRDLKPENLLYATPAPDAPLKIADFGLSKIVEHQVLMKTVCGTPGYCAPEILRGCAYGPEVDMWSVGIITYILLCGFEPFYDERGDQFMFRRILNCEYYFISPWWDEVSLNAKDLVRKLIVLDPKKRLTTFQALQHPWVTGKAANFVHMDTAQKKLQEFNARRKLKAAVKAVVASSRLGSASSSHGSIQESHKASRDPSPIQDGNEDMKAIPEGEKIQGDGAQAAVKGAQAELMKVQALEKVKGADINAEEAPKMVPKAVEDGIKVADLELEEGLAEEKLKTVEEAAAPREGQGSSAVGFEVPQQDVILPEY
The target in experiment [7] is Mitogen-activated protein kinase 7 (Homo sapiens) (UniProt Q13164). The experiment can be described thus: Inhibition of ERK5 (unknown origin) at 1 uM by Ambit Kinomescan binding assay relative to control.
Experiment [8] deals with Proto-oncogene tyrosine-protein kinase receptor Ret (Homo sapiens) (UniProt P07949). As to the kind of experiment: Inhibition of RET (unknown origin) at 1 uM by Ambit Kinomescan binding assay relative to control; values are per cent of control.
Chain of Proto-oncogene tyrosine-protein kinase receptor Ret (Homo sapiens) (P07949 whole entry): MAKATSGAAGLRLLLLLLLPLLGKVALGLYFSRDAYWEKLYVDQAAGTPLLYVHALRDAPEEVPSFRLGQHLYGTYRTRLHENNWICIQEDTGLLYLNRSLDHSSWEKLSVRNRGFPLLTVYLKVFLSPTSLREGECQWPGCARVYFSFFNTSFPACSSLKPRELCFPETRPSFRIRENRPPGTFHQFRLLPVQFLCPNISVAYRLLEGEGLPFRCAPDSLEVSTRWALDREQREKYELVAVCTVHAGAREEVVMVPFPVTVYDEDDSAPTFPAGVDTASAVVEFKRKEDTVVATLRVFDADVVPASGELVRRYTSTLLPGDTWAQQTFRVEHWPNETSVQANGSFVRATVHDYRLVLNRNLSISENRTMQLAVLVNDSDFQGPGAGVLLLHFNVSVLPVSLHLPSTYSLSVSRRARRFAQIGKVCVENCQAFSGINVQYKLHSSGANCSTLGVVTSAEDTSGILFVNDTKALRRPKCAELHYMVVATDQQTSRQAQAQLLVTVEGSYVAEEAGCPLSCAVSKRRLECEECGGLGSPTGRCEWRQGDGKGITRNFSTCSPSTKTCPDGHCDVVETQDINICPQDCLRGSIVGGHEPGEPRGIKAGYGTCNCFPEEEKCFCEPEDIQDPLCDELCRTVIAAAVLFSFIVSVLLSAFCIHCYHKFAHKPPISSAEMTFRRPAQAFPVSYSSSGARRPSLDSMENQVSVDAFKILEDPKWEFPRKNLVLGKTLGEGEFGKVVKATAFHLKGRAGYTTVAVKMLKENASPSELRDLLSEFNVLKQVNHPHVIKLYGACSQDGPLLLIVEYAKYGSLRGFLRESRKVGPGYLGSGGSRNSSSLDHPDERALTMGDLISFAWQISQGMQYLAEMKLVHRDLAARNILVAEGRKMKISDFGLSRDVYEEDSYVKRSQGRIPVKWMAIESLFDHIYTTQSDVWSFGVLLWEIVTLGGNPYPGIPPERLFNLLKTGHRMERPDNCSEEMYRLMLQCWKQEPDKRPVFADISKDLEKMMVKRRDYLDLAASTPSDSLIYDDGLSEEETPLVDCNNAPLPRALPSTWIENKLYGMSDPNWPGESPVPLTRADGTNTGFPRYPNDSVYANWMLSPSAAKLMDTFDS
Experiment [9] has as its target Mitogen-activated protein kinase kinase kinase 10 (Homo sapiens) (UniProt Q02779). The experiment can be described thus: Inhibition of MLK2 (unknown origin) at 1 uM by Ambit Kinomescan binding assay relative to control; values are per cent of control.
Experiment [10] concerns the target Ephrin type-A receptor 4 (Homo sapiens) (UniProt P54764). The experiment can be described thus: Inhibition of EPHA4 (unknown origin) at 1 uM by Ambit Kinomescan binding assay relative to control; values are per cent of control.
In experiment [11] the target is Fibroblast growth factor receptor 3 (Homo sapiens) (UniProt P22607). The experiment can be described thus: Inhibition of FGFR3 (unknown origin) at 10 uM by Ambit Kinomescan binding assay relative to control.
Chain of Fibroblast growth factor receptor 3 (Homo sapiens) (P22607 23-806 limits assumed): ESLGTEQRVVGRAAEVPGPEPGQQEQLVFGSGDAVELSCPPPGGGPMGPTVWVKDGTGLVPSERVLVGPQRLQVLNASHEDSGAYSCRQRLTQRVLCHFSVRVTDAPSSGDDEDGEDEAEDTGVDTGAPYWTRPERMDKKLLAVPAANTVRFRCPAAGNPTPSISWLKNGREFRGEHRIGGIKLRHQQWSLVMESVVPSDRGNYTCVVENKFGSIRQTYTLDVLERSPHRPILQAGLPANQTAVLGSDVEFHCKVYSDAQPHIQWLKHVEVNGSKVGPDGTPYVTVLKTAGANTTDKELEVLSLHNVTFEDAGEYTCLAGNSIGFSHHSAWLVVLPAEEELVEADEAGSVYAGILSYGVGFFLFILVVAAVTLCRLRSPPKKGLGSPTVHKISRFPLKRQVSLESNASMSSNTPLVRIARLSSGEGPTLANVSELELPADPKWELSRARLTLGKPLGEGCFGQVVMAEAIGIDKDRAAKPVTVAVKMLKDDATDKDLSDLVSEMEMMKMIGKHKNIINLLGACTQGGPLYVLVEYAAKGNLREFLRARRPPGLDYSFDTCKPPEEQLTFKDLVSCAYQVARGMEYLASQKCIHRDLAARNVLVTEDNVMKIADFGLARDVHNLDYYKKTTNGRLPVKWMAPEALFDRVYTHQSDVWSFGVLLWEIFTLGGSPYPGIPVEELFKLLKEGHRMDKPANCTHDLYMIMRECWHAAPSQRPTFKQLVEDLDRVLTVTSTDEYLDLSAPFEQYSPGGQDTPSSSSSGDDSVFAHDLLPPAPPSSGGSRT
For experiment [12], the target named is T2, Dual specificity mitogen-activated protein kinase kinase 6 (Homo sapiens) (UniProt P52564).
T2 sequence (whole entry): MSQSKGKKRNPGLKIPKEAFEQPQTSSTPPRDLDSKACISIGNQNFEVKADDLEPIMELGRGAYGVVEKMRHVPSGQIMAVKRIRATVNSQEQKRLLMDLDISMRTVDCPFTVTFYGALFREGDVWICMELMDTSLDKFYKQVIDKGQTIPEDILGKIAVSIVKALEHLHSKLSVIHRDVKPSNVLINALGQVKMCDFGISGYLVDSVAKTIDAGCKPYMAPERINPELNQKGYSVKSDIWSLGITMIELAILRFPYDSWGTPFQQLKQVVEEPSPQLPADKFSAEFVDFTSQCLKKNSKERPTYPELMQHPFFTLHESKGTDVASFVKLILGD
The experiment can be described thus: Inhibition of MAP2K6 K1 labeling site in human Huh-7 cells at 1 uM by KiNativ Profiling analysis relative to control. It is filed as cell-based.

For experiment [13], the target named is Activin receptor type-2A (Homo sapiens) (UniProt P27037). As to the kind of experiment: Inhibition of ACVR2A (unknown origin) at 10 uM by Ambit Kinomescan binding assay.
Experiment [14] addresses Calcium/calmodulin-dependent protein kinase type IV (Homo sapiens) (UniProt Q16566). The experiment can be described thus: Inhibition of CAMK4 (unknown origin) at 10 uM by Ambit Kinomescan binding assay.

Chain of Mitogen-activated protein kinase kinase kinase 10 (Homo sapiens) (Q02779 whole entry, looked up): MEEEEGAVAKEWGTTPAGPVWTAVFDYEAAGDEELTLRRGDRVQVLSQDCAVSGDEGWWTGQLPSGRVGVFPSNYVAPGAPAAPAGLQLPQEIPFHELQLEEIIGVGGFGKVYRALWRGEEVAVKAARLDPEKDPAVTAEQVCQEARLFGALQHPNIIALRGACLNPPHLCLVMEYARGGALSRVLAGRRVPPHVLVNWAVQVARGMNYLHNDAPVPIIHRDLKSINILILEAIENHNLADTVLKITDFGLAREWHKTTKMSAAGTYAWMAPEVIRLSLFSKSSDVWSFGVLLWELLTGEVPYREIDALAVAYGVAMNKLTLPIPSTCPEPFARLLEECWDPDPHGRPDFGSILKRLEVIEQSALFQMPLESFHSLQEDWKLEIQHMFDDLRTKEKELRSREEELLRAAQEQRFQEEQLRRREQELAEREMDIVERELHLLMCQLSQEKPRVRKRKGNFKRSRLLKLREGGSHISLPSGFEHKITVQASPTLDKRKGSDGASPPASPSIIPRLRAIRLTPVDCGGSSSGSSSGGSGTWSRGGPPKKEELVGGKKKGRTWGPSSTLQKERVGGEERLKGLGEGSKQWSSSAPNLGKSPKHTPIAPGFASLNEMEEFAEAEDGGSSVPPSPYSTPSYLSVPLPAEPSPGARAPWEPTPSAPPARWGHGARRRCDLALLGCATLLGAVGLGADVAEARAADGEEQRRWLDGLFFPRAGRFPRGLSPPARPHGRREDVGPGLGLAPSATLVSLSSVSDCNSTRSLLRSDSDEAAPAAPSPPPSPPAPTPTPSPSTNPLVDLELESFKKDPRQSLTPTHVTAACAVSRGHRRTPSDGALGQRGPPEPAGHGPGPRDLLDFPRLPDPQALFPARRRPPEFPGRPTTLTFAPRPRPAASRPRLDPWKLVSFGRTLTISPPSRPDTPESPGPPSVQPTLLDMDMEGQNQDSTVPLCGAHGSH
Chain of Ephrin type-A receptor 4 (Homo sapiens) (P54764 whole entry): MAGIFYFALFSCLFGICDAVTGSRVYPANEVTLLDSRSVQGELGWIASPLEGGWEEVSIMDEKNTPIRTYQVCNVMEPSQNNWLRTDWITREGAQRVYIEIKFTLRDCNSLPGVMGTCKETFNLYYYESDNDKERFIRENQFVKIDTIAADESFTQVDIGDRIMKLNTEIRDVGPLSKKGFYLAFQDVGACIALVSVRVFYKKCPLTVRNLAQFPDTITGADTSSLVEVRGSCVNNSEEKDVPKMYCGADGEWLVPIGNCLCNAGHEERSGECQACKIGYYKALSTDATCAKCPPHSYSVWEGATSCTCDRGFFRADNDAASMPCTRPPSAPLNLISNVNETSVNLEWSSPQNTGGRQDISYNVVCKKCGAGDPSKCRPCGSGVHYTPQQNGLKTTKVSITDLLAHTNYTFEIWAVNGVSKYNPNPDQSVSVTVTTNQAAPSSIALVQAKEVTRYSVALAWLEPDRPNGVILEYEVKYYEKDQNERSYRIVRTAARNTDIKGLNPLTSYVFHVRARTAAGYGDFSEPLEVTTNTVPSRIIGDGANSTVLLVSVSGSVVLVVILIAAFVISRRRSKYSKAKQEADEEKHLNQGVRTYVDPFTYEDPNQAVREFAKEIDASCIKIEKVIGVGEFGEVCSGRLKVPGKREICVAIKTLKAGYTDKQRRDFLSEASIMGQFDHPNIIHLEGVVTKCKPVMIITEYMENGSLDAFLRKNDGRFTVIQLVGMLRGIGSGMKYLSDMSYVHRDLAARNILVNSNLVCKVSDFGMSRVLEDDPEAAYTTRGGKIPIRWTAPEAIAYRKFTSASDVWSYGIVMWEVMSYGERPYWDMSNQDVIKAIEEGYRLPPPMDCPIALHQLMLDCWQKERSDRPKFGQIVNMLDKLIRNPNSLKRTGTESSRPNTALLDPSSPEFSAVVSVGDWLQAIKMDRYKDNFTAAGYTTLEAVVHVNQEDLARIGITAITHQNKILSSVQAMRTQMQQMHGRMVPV

As to `CNc1cc(Oc2cc(C(=O)Nc3cc(N4CCN(C)CC4)cc(C(F)(F)F)c3)ccc2C)ncn1`, the inhibition in [1] is 2.7%; in [2], 16.8%; in experiment [3] it was -5%; in experiment [4], 8.9%.

For `CCN1CCN(Cc2ccc(NC(=O)c3ccc(C)c(/C=C/c4cnc5[nH]ccc5c4OC)c3)cc2C(F)(F)F)CC1`, the inhibition was -8.2% in experiment [5] and 83% in experiment [7]. The values for the residual activity in experiment [6], in experiment [9] and in experiment [10] were 100%, 53% and 3.7%, respectively. Further, in [8], the percent of control was 0%.

On to `CCN1CCN(Cc2ccc(NC(=O)c3ccc(C)c(Oc4ccnc5[nH]ccc45)c3)cc2C(F)(F)F)CC1`, for which the inhibition in experiment [11] is 9.4%; in experiment [12], 16.3%. For the same molecule, the inhibition entry in experiment [13] and in experiment [14] was “inactive” in each case.

By inhibition is commonly meant the relative decrease from the control value, in per cent.
